According to ChEMBL document CHEMBL3526089, “Selective mechanism-based inactivation of CYP3A4 by CYP3cide (PF-04981517) and its utility as an in vitro tool for delineating the relative roles of CYP3A4 versus CYP3A5 in the metabolism of drugs” (Drug Metab Dispos, 2012):

Tests used:
Format in all cases: ADME
Conditions in all cases: recombinant enzyme
Cytochrome P450 3A4 [1] = molecular target: T1, Cytochrome P450 3A4 (Homo sapiens, UniProt P08684); test: Drug level assessed as human recombinant CYP3A4 in presence of human P450 oxidoreductase and b5-mediated drug metabolism treated with 10 uM of PF-04981517 by HPLC-MS analysis in presence of KCN and NADPH
T1 sequence (P08684 whole entry): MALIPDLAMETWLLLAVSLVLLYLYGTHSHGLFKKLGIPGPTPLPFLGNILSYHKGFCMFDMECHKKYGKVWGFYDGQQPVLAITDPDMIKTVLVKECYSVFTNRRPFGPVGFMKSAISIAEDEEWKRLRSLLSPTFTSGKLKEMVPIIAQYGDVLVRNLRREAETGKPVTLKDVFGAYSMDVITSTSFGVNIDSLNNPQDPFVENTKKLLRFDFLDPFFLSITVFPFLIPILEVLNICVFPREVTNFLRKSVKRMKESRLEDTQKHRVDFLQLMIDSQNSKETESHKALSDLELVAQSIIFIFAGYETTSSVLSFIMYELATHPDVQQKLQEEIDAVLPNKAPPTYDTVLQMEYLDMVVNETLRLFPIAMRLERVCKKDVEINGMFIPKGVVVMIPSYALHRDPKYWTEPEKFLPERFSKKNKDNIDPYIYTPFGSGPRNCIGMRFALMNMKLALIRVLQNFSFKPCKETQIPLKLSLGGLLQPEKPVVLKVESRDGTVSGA
How it was run: (§1)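 Recombinant CYP3A4 or CYP3A5 (50 pmol/ml final) added, without preincubation, to 10 µM CYP3cide with NADPH (final 1 mM) in 100 mM phosphate pH 7.4. Trapping incubations also held 200 µM KCN or 5 mM GSH (final). Incubated 1 h at 37°C, quenched with acetonitrile, dried, reconstituted. Metabolites analysed by LC/Orbitrap ESI-MS.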

Cytochrome P450 3A4 [2] = molecular target: T1, Cytochrome P450 3A4; test: Drug level assessed as human recombinant CYP3A4 in presence of human P450 oxidoreductase and b5-mediated drug metabolism treated with 10 uM of PF-04981517 by HPLC-MS analysis in presence of NADPH; how it was run: as §1
Cytochrome P450 3A5 [3] = molecular target: T2, Cytochrome P450 3A5 (Homo sapiens, UniProt P20815); test: Drug level assessed as human recombinant CYP3A5 in presence of human P450 oxidoreductase and b5-mediated drug metabolism treated with 10 uM of PF-04981517 by HPLC-MS analysis in presence of NADPH; how it was run: as §1
T2 sequence (P20815 whole entry): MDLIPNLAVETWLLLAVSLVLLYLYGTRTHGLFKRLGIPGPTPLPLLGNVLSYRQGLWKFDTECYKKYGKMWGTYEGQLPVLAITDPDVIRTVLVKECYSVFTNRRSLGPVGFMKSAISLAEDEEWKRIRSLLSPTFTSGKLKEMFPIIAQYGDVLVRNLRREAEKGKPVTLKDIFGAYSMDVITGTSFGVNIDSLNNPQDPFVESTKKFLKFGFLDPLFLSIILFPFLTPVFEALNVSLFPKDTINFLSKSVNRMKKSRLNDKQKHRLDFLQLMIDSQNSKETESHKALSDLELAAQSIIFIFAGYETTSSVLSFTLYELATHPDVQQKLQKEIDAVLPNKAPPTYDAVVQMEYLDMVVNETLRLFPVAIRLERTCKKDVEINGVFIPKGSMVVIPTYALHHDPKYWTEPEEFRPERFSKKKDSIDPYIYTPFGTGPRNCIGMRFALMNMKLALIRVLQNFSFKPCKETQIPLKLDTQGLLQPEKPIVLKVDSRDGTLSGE

Cytochrome P450 3A5 [4] = molecular target: T2, Cytochrome P450 3A5; test: Drug level assessed as human recombinant CYP3A5 in presence of human P450 oxidoreductase and b5-mediated drug metabolism treated with 10 uM of PF-04981517 by HPLC-MS analysis in presence of KCN and NADPH; how it was run: as §1
Cytochrome P450 3A5 [5] = molecular target: T2, Cytochrome P450 3A5; test: Drug metabolism assessed as human recombinant CYP3A5 in presence of human P450 oxidoreductase and b5-mediated compound formation at 10 uM by HPLC-MS analysis in presence of KCN; how it was run: as §1

Drug metabolism (Cytochrome P450 3A4 [1]) | Drug metabolism (Cytochrome P450 3A4 [2]) | Drug metabolism (Cytochrome P450 3A5 [3]) | Drug metabolism (Cytochrome P450 3A5 [4]) | Drug metabolism (Cytochrome P450 3A5 [5]) | SMILES
metabolite_detected | metabolite_detected | metabolite_detected | metabolite_detected | – | Cc1ccc(-c2c(-c3nn(C)c4ncnc(N5CC[C@H](N6CCCCC6)C5)c34)cnn2CO)cc1
metabolite_detected | metabolite_detected | metabolite_detected | metabolite_detected | – | Cc1ccc(-c2c(-c3nn(C)c4ncnc(N5CC[C@H]([N+]6=CCCCC6)C5)c34)cnn2C)cc1
– | – | – | – | metabolite_detected | Cc1ccc(-c2c(-c3nn(C)c4ncnc(N5CC[C@H](N)C5)c34)cnn2C)cc1
– | – | – | – | metabolite_detected | Cc1ccc(-c2c(-c3nn(C)c4ncnc(N5CC[C@H](N6CCCCC6=O)C5)c34)cnn2C)cc1
